In brackets after ≈: the same amount, converted by molar mass.
Legend:
K562 [1] = experiment: Inhibitive ratio of growth metabolism of human K562 cells at 2 mg/L at 37 degC by TAM air microcalorimetry (reference value: 0%); type: functional
Procedure, shortened: (§1)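 K562 cells in supplemented RPMI 1640 (10% FBS) seeded at 1×10⁶ cells/mL with compound at graded concentrations. Heat flow recorded in real time in an eight-channel isothermal microcalorimeter (TAM Air). Rate constant k derived from thermogenic growth curves. Inhibition ratio I = (k0 − kc)/k0 × 100% relative to untreated cells, and IC50 is the concentration at I = 50%. Mean ± S.D., n = 3.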

K562 [2] = experiment: Inhibitive ratio of growth metabolism of human K562 cells at 4 mg/L at 37 degC by TAM air microcalorimetry (reference value: 0%); type: functional; procedure, shortened: as §1
[3] = system: Schizosaccharomyces pombe; experiment: Inhibitive ratio of growth metabolism of Schizosaccharomyces pombe ACCC 20047 at 20 mg/L at 32 degC by TAM air microcalorimetry (reference value: 0%); type: functional
Procedure, shortened: (§2)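 Cells seeded at 1×10⁶ cells/mL with compound at a range of concentrations. Heat output recorded continuously in a TAM Air isothermal microcalorimeter. Growth rate constant k taken from power-time curves. I = (k0 − kc)/k0 × 100%, and IC50 is the concentration giving I = 50%. n = 3.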

K562 [4] = experiment: Inhibitive ratio of growth metabolism of human K562 cells at 14 mg/L at 37 degC by TAM air microcalorimetry (reference value: 0%); type: functional; procedure, shortened: as §1
K562 [5] = experiment: Inhibitive ratio of growth metabolism of human K562 cells at 6 mg/L at 37 degC by TAM air microcalorimetry (reference value: 0%); type: functional; procedure, shortened: as §1
[6] = system: Schizosaccharomyces pombe; experiment: Inhibitive ratio of growth metabolism of Schizosaccharomyces pombe ACCC 20047 at 40 mg/L at 32 degC by TAM air microcalorimetry (reference value: 0%); type: functional; procedure, shortened: as §2
[7] = system: Schizosaccharomyces pombe; experiment: Inhibition of growth metabolism of Schizosaccharomyces pombe ACCC 20047 assessed as growth rate constant at 400 mg/L at 32 degC by TAM air microcalorimetry; type: functional; procedure, shortened: as §2
K562 [8] = experiment: Inhibition of growth metabolism of human K562 cells assessed as growth rate constant at 4 mg/L at 37 degC by TAM air microcalorimetry; type: functional; procedure, shortened: as §1
[9] = system: Schizosaccharomyces pombe; experiment: Inhibition of growth metabolism of Schizosaccharomyces pombe ACCC 20047 at 32 degC by TAM air microcalorimetry; type: functional, organism-based; procedure, shortened: as §2
K562 [10] = experiment: Inhibition of growth metabolism of human K562 cells at 37 degC by TAM air microcalorimetry; type: functional, cell-based; procedure, shortened: as §1
[11] = system: Schizosaccharomyces pombe; experiment: Inhibition of growth metabolism of Schizosaccharomyces pombe ACCC 20047 assessed as growth rate constant at 40 mg/L at 32 degC by TAM air microcalorimetry; type: functional; procedure, shortened: as §2
[12] = system: Schizosaccharomyces pombe; experiment: Inhibition of growth metabolism of Schizosaccharomyces pombe ACCC 20047 assessed as growth rate constant at 320 mg/L at 32 degC by TAM air microcalorimetry; type: functional; procedure, shortened: as §2
[13] = system: Schizosaccharomyces pombe; experiment: Inhibition of growth metabolism of Schizosaccharomyces pombe ACCC 20047 assessed as growth rate constant at 20 mg/L at 32 degC by TAM air microcalorimetry; type: functional; procedure, shortened: as §2
K562 [14] = experiment: Inhibition of growth metabolism of human K562 cells assessed as growth rate constant at 6 mg/L at 37 degC by TAM air microcalorimetry; type: functional; procedure, shortened: as §1
K562 [15] = experiment: Inhibition of growth metabolism of human K562 cells assessed as growth rate constant at 2 mg/L at 37 degC by TAM air microcalorimetry; type: functional; procedure, shortened: as §1
K562 [16] = experiment: Inhibition of growth metabolism of human K562 cells assessed as growth rate constant at 12 mg/L at 37 degC by TAM air microcalorimetry; type: functional; procedure, shortened: as §1
[17] = system: Schizosaccharomyces pombe; experiment: Inhibitive ratio of growth metabolism of Schizosaccharomyces pombe ACCC 20047 at 320 mg/L at 32 degC by TAM air microcalorimetry (reference value: 0%); type: functional; procedure, shortened: as §2
K562 [18] = experiment: Inhibitive ratio of growth metabolism of human K562 cells at 8 mg/L at 37 degC by TAM air microcalorimetry (reference value: 0%); type: functional; procedure, shortened: as §1
[19] = system: Schizosaccharomyces pombe; experiment: Inhibitive ratio of growth metabolism of Schizosaccharomyces pombe ACCC 20047 at 400 mg/L at 32 degC by TAM air microcalorimetry (reference value: 0%); type: functional; procedure, shortened: as §2
K562 [20] = experiment: Inhibition of growth metabolism of human K562 cells assessed as growth rate constant at 14 mg/L at 37 degC by TAM air microcalorimetry; type: functional; procedure, shortened: as §1
K562 [21] = experiment: Inhibitive ratio of growth metabolism of human K562 cells at 12 mg/L at 37 degC by TAM air microcalorimetry (reference value: 0%); type: functional; procedure, shortened: as §1
K562 [22] = experiment: Inhibition of growth metabolism of human K562 cells assessed as growth rate constant at 8 mg/L at 37 degC by TAM air microcalorimetry; type: functional; procedure, shortened: as §1
[23] = system: Schizosaccharomyces pombe; experiment: Inhibition of growth metabolism of Schizosaccharomyces pombe ACCC 20047 assessed as growth rate constant at 160 mg/L at 32 degC by TAM air microcalorimetry; type: functional; procedure, shortened: as §2
[24] = system: Schizosaccharomyces pombe; experiment: Inhibitive ratio of growth metabolism of Schizosaccharomyces pombe ACCC 20047 at 160 mg/L at 32 degC by TAM air microcalorimetry (reference value: 0%); type: functional; procedure, shortened: as §2
[25] = system: Schizosaccharomyces pombe; experiment: Inhibitive ratio of growth metabolism of Schizosaccharomyces pombe ACCC 20047 at 80 mg/L at 32 degC by TAM air microcalorimetry (reference value: 0%); type: functional; procedure, shortened: as §2
[26] = system: Schizosaccharomyces pombe; experiment: Inhibition of growth metabolism of Schizosaccharomyces pombe ACCC 20047 assessed as growth rate constant at 240 mg/L at 32 degC by TAM air microcalorimetry; type: functional; procedure, shortened: as §2
[27] = system: Schizosaccharomyces pombe; experiment: Inhibitive ratio of growth metabolism of Schizosaccharomyces pombe ACCC 20047 at 240 mg/L at 32 degC by TAM air microcalorimetry (reference value: 0%); type: functional; procedure, shortened: as §2
[28] = system: Schizosaccharomyces pombe; experiment: Inhibition of growth metabolism of Schizosaccharomyces pombe ACCC 20047 assessed as growth rate constant at 80 mg/L at 32 degC by TAM air microcalorimetry; type: functional; procedure, shortened: as §2

SMILES: COc1ccc(-c2oc(-c3ccc(OC)c(OC)c3)c(C)c2C)cc1OC
- inhibition at 2 µg/mL (K562 [1]): -1.79%
- inhibition at 4 µg/mL (K562 [2]): -13.2%
- inhibition at 20 µg/mL [3]: -1.18%
- inhibition at 14 µg/mL (K562 [4]): 80%
- inhibition at 6 µg/mL (K562 [5]): 18.9%
- inhibition at 40 µg/mL [6]: -1.66%
- Activity [7]: 0.00113 min⁻¹
- Activity (K562 [8]): 4.3527 ×10⁻⁴ /min
- IC50 [9]: 350 µg/mL (≈ 950 µM)
- IC50 (K562 [10]): 11.2 µg/mL (≈ 30.5 µM)
- Activity [11]: 0.00429 min⁻¹
- Activity [12]: 0.00273 min⁻¹
- Activity [13]: 0.00427 min⁻¹
- Activity (K562 [14]): 3.1202 ×10⁻⁴ /min
- Activity (K562 [15]): 3.9155 ×10⁻⁴ /min
- Activity (K562 [16]): 1.65 ×10⁻⁴ /min
- inhibition at 320 µg/mL [17]: 35.3%
- inhibition at 8 µg/mL (K562 [18]): 19.8%
- inhibition at 400 µg/mL [19]: 73.2%
- Activity (K562 [20]): 7.6784 ×10⁻⁵ /min
- inhibition at 12 µg/mL (K562 [21]): 57.1%
- Activity (K562 [22]): 3.0855 ×10⁻⁴ /min
- Activity [23]: 0.0043 min⁻¹
- inhibition at 160 µg/mL [24]: -1.9%
- inhibition at 80 µg/mL [25]: -2.13%
- Activity [26]: 0.00346 min⁻¹
- inhibition at 240 µg/mL [27]: 18%
- Activity [28]: 0.00431 min⁻¹
